Only a selection was taken, and hits are over-represented in it overall.
Redox H2O2 prof: compounds producing H2O2 with reducing agent – biochemical, NIH compound library profiling, artefact control for MLSCN library redox annotation, primary screen. actives 0.03% (n = 200,000). activation, % at 10 µM. AID 878. DTT-dependent redox cycling H2O2, phenol red/HRP absorbance; 100% = 100 µM peroxide control, 0% = buffer;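 active = activation of at least 50% relative to the plate's high and low controls in the primary single-dose screen; inactive = activation below 50%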;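 note: compound incubated with DTT at 0.8 mM final as the reducing agent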
Lipid droplet: hepatic lipid droplet formation modulation. AML12 mouse hepatocytes, oleate lipid droplets, BODIPY imaging. inhibition, % at 6.5 µM. actives 0.4% (n = 240,000);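 active = lipid droplet intensity inhibited by at least 50%, with more than 500 cells counted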
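Assay system: AML12 mouse liver cells | Compound dosing: One dose, 6.5 µM compound | Read-out basis: Droplet intensity reduction, % inhibition | Measured by: Fluorescence imaging, 20x objective, two fields per well | Schedule: Overnight treatment with compound plus oleate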
L major viab: reduces viability of Leishmania major promastigotes. actives 9% (n = 200,000). resazurin fluorescence viability. inhibition, % at 10 µM. AID 1063; in the data active = inhibition above about 50%;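 note: promastigotes grown with compound for 44 hours at 28 °C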
MPTP block: inhibitors of mitochondrial permeability transition pore. AID 602449. actives 1.4% (n = 360,000). inhibition, % at 10 µM. isolated mouse mitochondria, Ca2+ swelling absorbance, 30 min;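 active = inhibition of 50% or more, scaled per plate between neutral and stimulator controls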;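 note: 0% = DMSO wells given calcium and 100% = 1 mM EGTA wells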
T cruzi inh: blocks replication of Trypanosoma cruzi | T. cruzi beta-gal in NIH3T3, luminescence, 90 h | inhibition, % (no concentration beside the values) | actives 1.4% (n = 300,000) | AID 1885;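 active = mean inhibition across valid replicates above about 55%, limit read from the data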;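 note: signal also drops with host cell toxicity which is not excluded here; 0% = plate median of DMSO wells and 100% = zero luminescence signal; higher percent means less beta-gal luminescence so fewer parasites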
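Assay system: NIH/3T3 host cells with β-galactosidase reporter T. cruzi; input: 5,000 host fibroblasts per well; compound: single 50 nL compound addition per well in DMSO; timing: ≥90 h infection period, 3 h prior cell attachment; measured by: GalScreen β-gal luminescence, detergent lysis, 60 min; evaluation: percent inhibition of parasite-derived β-gal signal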
* hit, by the source's call.

Nc1ccc(O)cc1C(=O)OCC(=O)c1ccc(C2CCCCC2)cc1 was read as Redox H2O2 prof 0, Lipid droplet 30, L major viab 60*, MPTP block 6 and T cruzi inh 12.
Screening CN(Cc1ccccc1)C(=O)c1ccc([N+](=O)[O-])o1 returned Redox H2O2 prof 0, Lipid droplet -42, L major viab 86*, MPTP block 1 and T cruzi inh 53.
For O=C(NCCc1c[nH]c2ccccc12)c1cc(S(=O)(=O)N2CCCCC2)ccc1N1CCOCC1 the results were Redox H2O2 prof 2, L major viab 65*, MPTP block -2 and T cruzi inh 4.
For COc1cc(OC)c(C(=O)OC(C)C(=O)Nc2cccc(C(F)(F)F)c2)cc1OC (configuration not stated) the results were Redox H2O2 prof 1, Lipid droplet 10, L major viab 47, MPTP block 3 and T cruzi inh 3.
Screening CCCCNC(=O)CSc1nc2cc3c(cc2c(=O)n1CCC(=O)NCCc1ccc(OC)c(OC)c1)OCO3 returned Redox H2O2 prof 0, Lipid droplet -1, L major viab 52*, MPTP block 1 and T cruzi inh 47.
`CC(=O)c1ccc(Nc2nc(C(N)COCc3ccccc3)cs2)cc1` (configuration not stated) gave MPTP block 1.
`Oc1ccc(Br)cc1/C=N/NC(=S)NCCc1ccccc1` gave Lipid droplet 2, MPTP block 6 and T cruzi inh -25.
Screening CC(C)N1CCC1(C)C(=O)Nc1cc(-c2ccccc2)nn1C (configuration not stated) returned MPTP block 0.
Cc1ccccc1Cn1c([N+](=O)[O-])cnc1C was read as Redox H2O2 prof 1, Lipid droplet -4, L major viab -5, MPTP block -1 and T cruzi inh -14.
For CCOc1cc(C)c(Cl)cc1S(=O)(=O)NCc1ccc2c(c1)OCO2 the results were Redox H2O2 prof 3, Lipid droplet -12, L major viab 100*, MPTP block 0 and T cruzi inh 2.
`Cc1ccc(C(=O)N2N=C(c3ccccc3O)CC2c2ccccc2)cc1` (configuration not stated) gave Lipid droplet 3, MPTP block -1 and T cruzi inh 19.
Screening COC(=O)C1=C(N)Oc2cc(C)n(CCc3ccccc3)c(=O)c2C1c1cccnc1 (configuration not stated) returned Redox H2O2 prof 0, L major viab 98*, MPTP block -1 and T cruzi inh 46.
Screening O=C(NC1=NCCS1)C1CCN(S(=O)(=O)c2ccccc2C(F)(F)F)CC1 returned MPTP block 0.
`CCC1CCC(NC(=O)Nc2cccc(OC)c2)CC1` (configuration not stated) gave Redox H2O2 prof 0, Lipid droplet -3, L major viab -4, MPTP block 49 and T cruzi inh 9.
Screening CCCCN(CC)CCCNC(=O)C1CCN(c2ncnc3c2sc2cccc(F)c23)CC1 returned Redox H2O2 prof 0, Lipid droplet -6, L major viab 100*, MPTP block 2 and T cruzi inh 70*.
Screening COc1ccc(-c2ccc(SCC(=O)c3cccs3)nn2)cc1OC returned Redox H2O2 prof 2, Lipid droplet 20, L major viab 35, MPTP block 2 and T cruzi inh -3.
COc1cc(/C=C/C(=O)Nc2ccc(C(C)=O)cc2)cc(OC)c1OC was read as Redox H2O2 prof 1, Lipid droplet -1, L major viab 69*, MPTP block 1 and T cruzi inh -13.
Cc1ccc(CSCC(=O)Nc2c(C)n(C)n(-c3ccccc3)c2=O)cc1 was read as Redox H2O2 prof -1, Lipid droplet 16, L major viab 61*, MPTP block -1 and T cruzi inh -4.
`Cn1c(O)c(N=NC(=O)C2COc3ccccc3O2)c2ccccc21` (configuration not stated) gave Lipid droplet -3, MPTP block 0 and T cruzi inh -4.
CCn1c(C)nc2cc(NC(=O)Nc3cccc(C(C)=O)c3)ccc21 was read as Lipid droplet 0, MPTP block 0 and T cruzi inh -7.
Cc1ccc(C(=O)N/C(=C/c2ccc(-c3ccc(Br)cc3)o2)C(=O)NC2CCS(=O)(=O)C2)cc1 (configuration not stated) was read as Redox H2O2 prof 1, Lipid droplet 25, L major viab 69*, MPTP block 2 and T cruzi inh 0.
Screening Cc1cc(N2CCN(C3CCCCC3)CC2)nc2cccc(O)c12 returned Redox H2O2 prof 1, Lipid droplet -21, L major viab 85*, MPTP block 0 and T cruzi inh 3.
`COc1ccccc1N(CC(=O)N/N=C/c1c(O)ccc2ccccc12)S(C)(=O)=O` gave Redox H2O2 prof 0, Lipid droplet 5, L major viab 99*, MPTP block 6 and T cruzi inh 7.
`COc1ccc(NC(=O)c2cccnc2Nc2ccc(OC)cc2)cc1` gave Redox H2O2 prof 1, L major viab 76*, MPTP block -3 and T cruzi inh 16.
CC1CCCCC12NC(=S)N(c1ccccc1)N2 (configuration not stated) was read as Lipid droplet -8, MPTP block 0 and T cruzi inh 8.
Screening Fc1ccc(Cn2nnc(-c3ccc(CN4CCOCC4)cc3)n2)cc1 returned Redox H2O2 prof 2, Lipid droplet 20, L major viab 95*, MPTP block 0 and T cruzi inh -6.
Screening COc1cc(C=Nc2cccc(C)c2)c(O)c([N+](=O)[O-])c1 returned Redox H2O2 prof 0, Lipid droplet 6, L major viab 68*, MPTP block 10 and T cruzi inh 47.
`c1ccc2c(c1)nc(N1CCOCC1)c1ccccc12` gave Redox H2O2 prof 0, Lipid droplet 8, L major viab -2, MPTP block 1 and T cruzi inh -4.
O=C(c1cccs1)[C@@H]1[C@@H]2C(=O)N(Cc3ccc4c(c3)OCO4)C(=O)[C@@H]2C2c3ccccc3C=CN21 (some centres not stated) was read as Redox H2O2 prof -8, L major viab 88* and T cruzi inh -2.
c1ccc(-c2ccccc2OCCN2CCCC2)cc1 was read as Lipid droplet 1, MPTP block 2 and T cruzi inh 2.
`CCOC(=O)c1c(-c2ccc(C)o2)csc1NC(=O)CSc1nnnn1-c1ccccc1` gave Redox H2O2 prof 1, L major viab 0, MPTP block -1 and T cruzi inh 60*.
COc1ccc(C(=O)NNC(=S)NC(=O)/C=C/c2cccs2)cc1 was read as Redox H2O2 prof 0, Lipid droplet -29, L major viab 15, MPTP block 31 and T cruzi inh -15.
Cc1ncc(CN2CCCC(CCC(=O)NCc3ccc(F)c(F)c3)C2)s1 (configuration not stated) was read as Redox H2O2 prof 0, Lipid droplet 5, L major viab 88*, MPTP block -2 and T cruzi inh 61*.
Screening CC(C)C(NC(=O)C12CC3CC(CC(C3)C1)C2)C(=O)N/N=C/C1=C(N2CCOCC2)C(=C\c2cccc([N+](=O)[O-])c2)/CC1 (configuration not stated) returned Redox H2O2 prof 0, Lipid droplet 3, L major viab 97*, MPTP block -1 and T cruzi inh 56*.
Screening O=c1c2ccccc2c(/C=N/c2ncn[nH]2)c(O)n1Cc1ccccc1 returned Redox H2O2 prof -1, L major viab 20, MPTP block 2 and T cruzi inh 31.

High-throughput results: PubChem BioAssay, several laboratories
